M4 PAM: positive allosteric modulators of human muscarinic M4 receptor; CHO-K1 hM4/Gqi5, Fluo-8 calcium fluorescence, ACh EC20; 0% = ACh EC20, 100% = maximal ACh; activation, % at 3 µM; hit rate 0.4% among 360,000;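 active = activation above its plate's cutoff, the mean activation of sample wells plus 3 SD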
CHRM4 agonist: CHRM4 agonism in calcium assay; P08173; hit rate 0.14% among 360,000; CHO-K1 hM4/Gqi5, Fluo-8 calcium fluorescence; vehicle 0%, full acetylcholine response 100%; activation, % at 3 µM;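 active = activation above the run mean over all test wells plus 3 SD, cut at about 32% in these data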;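 also: peak over basal fluorescence ratio per well then scaled between controls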
M5 antag: antagonists of human muscarinic M5 receptor (CHRM5). hit rate 0.59% among 360,000. inhibition, % at 3 µM. AID 624040. P08912. CHO-hM5 cells, Fluo-8 calcium fluorescence, ACh EC80;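 active = inhibition above a per-plate cutoff, the mean of that plate's test compounds plus 3 SD, cut at about 27% in these data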
Target sequence (P08912 whole entry, looked up): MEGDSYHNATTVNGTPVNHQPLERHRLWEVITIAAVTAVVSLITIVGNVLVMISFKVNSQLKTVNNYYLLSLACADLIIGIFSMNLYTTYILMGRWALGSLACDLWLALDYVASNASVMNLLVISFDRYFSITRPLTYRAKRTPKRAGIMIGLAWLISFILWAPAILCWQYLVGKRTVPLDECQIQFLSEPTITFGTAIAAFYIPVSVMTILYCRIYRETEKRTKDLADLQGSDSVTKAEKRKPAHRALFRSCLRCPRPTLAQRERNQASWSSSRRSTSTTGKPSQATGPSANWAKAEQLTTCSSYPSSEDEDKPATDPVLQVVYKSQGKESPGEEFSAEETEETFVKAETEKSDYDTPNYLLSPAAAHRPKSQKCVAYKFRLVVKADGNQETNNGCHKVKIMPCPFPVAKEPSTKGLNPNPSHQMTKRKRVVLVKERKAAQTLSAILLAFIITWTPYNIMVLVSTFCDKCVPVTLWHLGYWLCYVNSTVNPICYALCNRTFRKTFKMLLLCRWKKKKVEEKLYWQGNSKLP
M4 antag: antagonists of human muscarinic M4 receptor (CHRM4); inhibition, % at 3 µM; CHO-hM4 cells, ACh EC80, Fluo-8 calcium fluorescence; AID 624125; P08173; hit rate 0.73% among 360,000;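 active = inhibition above its plate's cutoff, the mean inhibition of sample wells plus 3 SD, cut at about 27% in these data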
M5 PAM: positive allosteric modulators of human muscarinic M5 receptor; P08912; CHO-K1 hM5, Fluo-8 calcium, ACh EC20 PAM; 0% = ACh EC20, 100% = ACh EC100; activation, % at 3 µM; hit rate 0.3% among 360,000;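 active = activation above the run cutoff, the mean activation of all test compounds plus 3 SD, cut at about 18% in these data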
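Measured by: Fluo-8 calcium fluorescence; material: human M5 receptor in CHO-K1 cells; schedule: Post-acetylcholine fluorescence recording 140 s; benchmarks: low control EC20 acetylcholine (0%), high control EC100 acetylcholine (100%); read-out: Max/basal fluorescence ratio as % of EC20–EC100 ACh window; compound: single dose, 3 µM nominal final test concentration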
CHRM5 agonist: agonists of human muscarinic M5 receptor (CHRM5) | CHO-K1 hM5 cells, Fluo-8 calcium fluorescence; 0% DMSO wells, 100% maximal acetylcholine response | hit rate 0.19% among 360,000 | P08912 | AID 624037 | activation, % at 3 µM;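 active = activation above the run's mean over test compounds plus 3 SD, cut at about 23% in these data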;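 also: signal is peak over basal fluorescence ratio across the kinetic read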
Of the large screens only hits and unclear results are named; the others gave an inactive call. This is a sample that favours compounds with a hit; in the whole collection about 1.8% have one here.

CN(C)C(C)(C)C#CCC(c1ccccc1)c1ccccc1	M5 antag 46, M4 antag 38
COc1cccc(NC(=O)Cn2c(CCC(=O)O)ccc2-c2cccs2)c1	M5 PAM 19
Cc1ccc2nc(CNC(=O)C3CCC(=O)N(Cc4ccccc4F)C3)cn2c1 (stereo unspecified)	none
CCCS(=O)(=O)n1nc(-c2ccc(C)cc2)cc1N	none
O=C1C=CC(=O)N1CCNc1ncc(C(F)(F)F)cc1Cl	M4 antag 28
CN(C)CCCn1c(=O)n(Cc2ccco2)c(=O)c2c3c(sc21)CCCCC3	M5 PAM 18.3
C=CCN(c1ccc(C(=O)N2CCN(c3ccc(F)cc3)CC2)cc1)S(C)(=O)=O	M5 antag 42.4
CCOC(=O)C1(Cc2ccc(OC)cc2)CCN(S(C)(=O)=O)CC1	none
COc1cccc2c(=O)n(CC(=O)NCCc3ccccc3)ccc12	M4 antag 29
O=C(NNC(=O)c1ccccc1[N+](=O)[O-])c1ccc(NS(=O)(=O)c2cccs2)cc1	none
CCCn1c(Cc2ccccc2)n[nH]c1=S	none
CC(=O)Nc1nc(-c2ccc3c(c2)CC(C)N3C(=O)C2CC2)c(C)s1 (stereo unspecified)	none
O=c1cc(-c2ccccc2)oc2cc(O)ccc12	none
CC(C)Cc1ccc(C(C)C(=O)Nc2cccnc2)cc1 (stereo unspecified)	CHRM5 agonist 32
COC(=O)c1cc2cc(Cl)ccc2nc1SC	none
CSc1ccc(C(=O)C2CCCN(Cc3ccc(N4CCNC4=O)cc3)C2)cc1 (stereo unspecified)	M4 antag 70.3
O=C(NCCc1ccc(Cl)cc1)C1CCCO1 (stereo unspecified)	M5 antag 61, M4 antag 97
COc1cc(/C=C/C(=O)O)cc(S(=O)(=O)NCc2ccco2)c1OC	none
COc1ccc(C(=O)c2ccccc2)c(OCC(=O)N(C)C)c1	M4 PAM 22.9
O=[N+]([O-])c1cc(C(F)(F)F)cc([N+](=O)[O-])c1NCCNC(=S)Nc1ccc(Cl)c(Cl)c1	M5 antag 35, M4 antag 31
CN1CCN(CC(O)(c2ccc(Cl)cc2)c2ccc(Cl)cc2)CC1	M5 antag 35.8
CCOc1cc(/C=C2\CN(C)C/C(=C\c3ccc(O)c(OCC)c3)C2=O)ccc1O	none
CN1C2CCC1CC(OC(c1ccccc1)c1ccccc1)C2 (stereo unspecified)	M5 antag 99.1, M4 antag 99.1
CC(C)Nc1ncnc2c1ncn2[C@H]1CN(Cc2cccnc2)C[C@@H](CO)O1	none
O=C(NNC(=O)C1CCN(S(=O)(=O)c2cccc(C(F)(F)F)c2)CC1)C1CC1	none
O=C(CCN1C(=O)[C@@H]2Cc3ccccc3CN2C1=O)N[C@H](C(=O)O)c1ccccc1	none
Cc1ccc(C(C)C)c(OCCN)c1	none
COc1cccc2c1C(=O)c1c(O)c3c(c(O)c1C2=O)CC(O)(C(C)=O)CC3OC1CC(N(C)C)C(O)C(C)O1 (stereo unspecified)	none
Cc1cc(C(=O)Nc2ccc(C#N)cc2)on1	none
Cc1ccc(C(=O)NNc2ncnc3c2cnn3C)cc1	M5 PAM 19
O=C1NC(=Nc2cccnc2)S/C1=C/c1ccc(F)cc1	M4 PAM 16.0
CCN(CC)CCNC(=O)c1ccc(NC(=O)c2cccc(S(=O)(=O)N3c4ccccc4CC3C)c2)cc1 (stereo unspecified)	M5 antag 98.3, M4 antag 97.1
c1ccc(Cn2nnc3c(N4CCCC4)ncnc32)cc1	M4 PAM 21.5
O=S(=O)(Nc1ccc(-c2csc(-c3ccccc3)n2)cc1)c1ccc(F)cc1	M4 PAM 31
CCNC(=O)N(C)c1c(CC)nc2ccc(C(=O)N3CCN(C(=O)c4ccco4)CC3)cn12	none
CC(C)Nc1nc(-c2ccccc2CO)c2sccc2n1	none
CCOc1cc(/C=N\NC(=O)CC(=O)NCCc2ccccc2)ccc1O	M5 antag 29.2
Cn1c(=O)oc2cc(S(=O)(=O)CCC(=O)N3CCN(c4ccccc4F)CC3)ccc21	M5 PAM 37
O=C(Cc1ccc(-c2ccccc2)cc1)NCCN1CCOCC1	M4 PAM 19
COc1cc(-c2noc(C)c2-c2ccc(N(C)C)nc2)cc(OC)c1OC	CHRM4 agonist 36, CHRM5 agonist 36
Cc1ccc(C(=O)CSc2nc3cc(S(=O)(=O)N4CCOCC4)ccc3o2)cc1	M5 PAM 19.4
O=C(Nc1ccc(C(=O)OC[C@@H]2CCCN3CCCC[C@H]23)cc1)c1cccc(Br)c1	none
COC(=O)c1ccc(CN2CCC(n3nccc3NC(=O)C3CCCC3)CC2)cc1	none
CC1(C)Cc2c(cnn2-c2ccccc2)C(=O)/C1=N\NC(=O)c1ccncc1	M4 PAM 18.0
NC(c1csc(NC(=O)Nc2cccc(Cl)c2)n1)C1CCCCC1 (stereo unspecified)	CHRM4 agonist 37.6, M4 antag 38.6
CCOc1ccc(NS(=O)(=O)c2ccc(C(=O)NCC(c3cccs3)N3CCOCC3)cc2)cc1 (stereo unspecified)	CHRM4 agonist 39, CHRM5 agonist 50
c1ccc(-n2nnnc2Oc2ccc(-c3nnco3)cc2)cc1	M5 antag 79.0, CHRM5 agonist 83.8
O=C(Nc1nnc(SCCC2OCCO2)s1)C1CC(=O)N(c2ccccc2)C1 (stereo unspecified)	none
O=C(Nc1ccccc1)C1CCCN(C(=O)c2ccc(Cl)cc2)C1 (stereo unspecified)	none
NC(=O)NC(=O)COC(=O)CC12CC3CC(CC(C3)C1)C2	M5 PAM 20.2
CC(=O)c1ccc(S(=O)(=O)Nc2ccc(C(=O)NCC(c3cccs3)N3CCOCC3)cc2)cc1 (stereo unspecified)	none
O=C(CSc1ccc(-c2ccccn2)nn1)c1ccccc1	none
CCOC(=O)/C(=C/c1ccc(OC(=O)c2ccccc2)cc1)C(C)=O	M4 PAM 21.2
O=[N+]([O-])c1c(Nc2ccc(O)cc2)cc(Cl)c2nonc12	M5 antag 43, M4 antag 78

Assay outcomes as filed in PubChem.
